Experimental data taken from paper PMC7215194 (Heliyon, 2020).

Experiments:
[1] = tested on: A431 cells; assay: TAMRA-peptides internalization assay, confocal microscopy of living cells; type: cell-based, human
Outline: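 A431 cells (2.5 × 10^5) were seeded in coverslip-bottom imaging dishes in DMEM with 10% FBS. After 6 h, serum-deprived medium with N-terminal 5(6)-TAMRA-labeled test peptides (20 μg/ml) was added for 5 min or overnight, with free TAMRA (1.7 μM) as control. Living cells were gently washed and imaged by confocal microscopy with a 63x objective, 561 nm laser and white light, taking z-planes every 0.8 μm.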

[2] = tested on: A431 cells; assay: Anchorage-independent growth assay in soft agar; type: cell-based, human; settings: 14 days, n = 4; for effect on size and number of colonies grown in soft agar: 20 μM W-7 or 25 μM W-12, 10% FBS, colonies >60 μm
Outline: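 A431 cells (10^5 per 60 mm dish) suspended in DMEM ± 10% (v/v) FBS with 10 mM NaOH-Hepes pH 7.5 in 0.3% agarose, layered over 0.5% agarose. Fed every 72–96 h with fresh medium ± 10 nM EGF, 20 μM W-7 or 25 μM W-12 in DMSO; vehicle 0.4% DMSO. Imaged at day 14 with a 4x objective; colonies ≥60 μm counted.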

[3] = tested on: A431 cells; assay: Artificial wound healing assay; type: cell-based, human; settings: for effect of W-7/W-12 on cell migration in the absence of EGF: 20 μM, no EGF, time-lapse 48 h, n = 3
[4] = tested on: A431 cells; assay: Cell detachment assay; type: cell-based, human; settings: overnight with 20 μg/ml peptides or 20 μM W-7/W-12, then 1 mM EGTA, n = 3
Outline: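 A431 cells (DMEM, 2 mM L-glutamine, 10% FBS, 37 °C, 5% CO2) were seeded at 10^6 per 60 mm dish in 10% FBS. After 6 h, test peptides (20 μg/ml) or W-7/W-12 (20 μM) in DMSO were added in serum-deprived medium overnight, with 0.2–0.4% DMSO vehicle controls. Cells were then exposed to 1 mM EGTA, and detached cells in aliquots were counted in a Neubauer chamber over time. Values are mean ± SEM percent detached, n = 3.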

[5] = tested on: hepatocarcinoma cells; settings: EGF-dependent vs basal EGF-independent proliferation; cited from earlier work

| Compound | membrane blebbing (initiation of apoptosis) of treated cells [1] | effect on size and number of colonies grown in soft agar [2] | effect of W-7/W-12 on cell migration in the absence of EGF [3] | effect on cell detachment with EGTA [4] | effect of W-7 on proliferation of hepatocarcinoma cells [5] | effect of EGF on anchorage-independent growth in soft agar ([2]; 10 nM EGF) | delayed action of EGF on the initiation of cell migration ([3]; 10 nM EGF, n = 9) [h] |
| --- | --- | --- | --- | --- | --- | --- | --- |
| 5(6)-carboxytetramethylrhodamine [free TAMRA] | not observed |  |  |  |  |  |  |
| NCCCCCCNS(=O)(=O)c1cccc2c(Cl)cccc12 [W-7, N-(6-aminohexyl)-5-chloro-1-naphthalenesulfonamide] |  | strongly inhibits | increased the initial migration rate of the cells, particularly with the high affinity inhibitor W-7 | only partially | inhibits EGF-dependent but not basal EGF-independent proliferation of hepatocarcinoma cells |  |  |
| NCCCCNS(=O)(=O)c1ccc2ccccc2c1 [W-12, N-(4-aminobutyl)-2-naphthalenesulfonamide] |  | very low effect | increased the initial migration rate of the cells | only partially |  |  |  |
| EGF: epidermal growth factor |  |  |  |  |  | particularly decreasing the size of the colonies | 11.5 ± 1.4 |
